{"data": "Assay results from different studies", "method": "competition with immobilised ligand", "JAK2 JH1": "Tyrosine-protein kinase JAK2, JH1 (JAK2, Homo sapiens, UniProt O60674)", "JAK2": "Tyrosine-protein kinase JAK2 (JAK2, Homo sapiens, UniProt O60674)", "note": "Lines come from different studies, so protocols differ."}
{"SMILES": "CCc1ccccc1C(=O)Nc1n[nH]c2c(C)c(F)c(C3C(C#N)=C(C)N(C)C(C)=C3C#N)cc12", "target": "JAK2 JH1", "read-out": "cell-free assay", "concentration": "1 µM", "remaining binding": "100%"}
{"SMILES": "O=C(c1ccc(Nc2nccc(-c3cc4ccccc4s3)n2)cc1)N1CCC(N2CCCC2)CC1", "target": "JAK2 JH1", "read-out": "binding", "concentration": "1 µM", "remaining binding": "0.1%"}
{"SMILES": "COc1cnc(Nc2cccc(S(N)(=O)=O)c2)nc1N1CCN(c2ccccc2)CC1", "target": "JAK2 JH1", "read-out": "binding", "concentration": "1 µM", "remaining binding": "14%"}
{"SMILES": "O=C(c1ccc(Nc2ncc(Cl)c(-c3ccc(Cl)s3)n2)cc1)N1CCC(N2CCCC2)CC1", "target": "JAK2 JH1", "read-out": "binding", "concentration": "1 µM", "remaining binding": "1.3%"}
{"SMILES": "CC(C)(C)c1ccc(-c2nc(CBr)nn2-c2cccc(O)c2)cc1", "target": "JAK2", "read-out": "cell-free assay", "concentration": "10 µM", "remaining binding": "67%"}
{"SMILES": "O=C(NS(=O)(=O)c1ccc(NCC2CCOCC2)c([N+](=O)[O-])c1)c1ccc(N2CCN(Cc3ccc(C(F)(F)F)cc3-c3ccc(Cl)cc3)CC2)cc1Oc1cnc2[nH]ccc2c1", "target": "JAK2 JH1", "read-out": "cell-free assay", "concentration": "1 µM", "remaining binding": "90%"}
{"SMILES": "O=C(Nc1c[nH]nc1C(=O)NC1CCNCC1)c1cc(F)cc(F)c1", "target": "JAK2 JH1", "read-out": "binding", "concentration": "1 µM", "remaining binding": "100%"}
{"SMILES": "C[C@H](c1cccc(C#N)c1)n1cc(Cl)cc(C(N)=O)c1=N", "target": "JAK2 JH1", "read-out": "cell-free assay", "concentration": "1 µM", "remaining binding": "100%"}
{"SMILES": "N#Cc1ccccc1CSc1nnc2c(n1)[nH]c1ccccc12", "target": "JAK2 JH1", "read-out": "binding", "concentration": "10 µM", "remaining binding": "100%"}
{"SMILES": "COc1ccc2c(O[C@@H]3C[C@H]4C(=O)N[C@]5(C(=O)O)CC5/C=C\\CCCCC[C@H](NC(=O)OC5CCCC5)C(=O)N4C3)cc(-c3csc(NC(=O)C(C)C)n3)nc2c1C (stereo partly shown)", "target": "JAK2 JH1", "read-out": "cell-free assay", "concentration": "1 µM", "remaining binding": "64%"}
{"SMILES": "C[C@@H]1CN(c2ccc3ncc(-c4ccc5[nH]nc(C6CC6)c5c4)n3n2)C[C@H](C)O1", "target": "JAK2", "read-out": "binding", "concentration": "0.5 µM", "remaining binding": "87%"}
{"SMILES": "Cc1cnn2ncc(-c3ccnc(N(C)C)n3)c2c1", "target": "JAK2 JH1", "read-out": "cell-free assay", "concentration": "1 µM", "remaining binding": "93%"}
{"SMILES": "Cn1nc(C(F)(F)F)cc1-c1cnc(N2CCc3cc(S(=O)(=O)Nc4c(F)cc(Cl)cc4F)cc(N4CCCC4=O)c32)nc1", "target": "JAK2 JH1", "read-out": "cell-free assay", "concentration": "1 µM", "remaining binding": "82%"}
{"SMILES": "CCN1CCN(Cc2ccc(C(=O)Nc3ccc(C)c(Oc4ccc5c(c4)CC(=O)N5)c3)cc2C(F)(F)F)CC1", "target": "JAK2 JH1", "read-out": "binding", "concentration": "1 µM", "remaining binding": "91%"}
{"SMILES": "CNC(=O)Nc1ccc2c(c1)[C@@]1(CC2)OC(=O)N(CC(=O)N(Cc2ccc(F)cc2)[C@@H](C)C(F)(F)F)C1=O", "target": "JAK2 JH1", "read-out": "cell-free assay", "concentration": "1 µM", "remaining binding": "100%"}
{"SMILES": "CN(C)c1nccc(-c2cnn3ncccc23)n1", "target": "JAK2 JH1", "read-out": "cell-free assay", "concentration": "1 µM", "remaining binding": "49%"}
{"SMILES": "Nc1ncc2c(n1)-c1c([nH]c3ccc(C#CC4CC4)cc13)CCCC2", "target": "JAK2 JH1", "read-out": "binding", "concentration": "1 µM", "remaining binding": "80%"}
{"SMILES": "CN(C)c1nccc(-c2cnc3ncccn23)n1", "target": "JAK2 JH1", "read-out": "cell-free assay", "concentration": "1 µM", "remaining binding": "80%"}
{"SMILES": "O=C(c1ccc(Nc2ncc(Cl)c(-c3cc4ccccc4s3)n2)cc1)N1CCC(N2CCCC2)CC1", "target": "JAK2 JH1", "read-out": "binding", "concentration": "1 µM", "remaining binding": "0%"}
